For data set [1], the system named is Mus musculus. The data set can be described thus: Tumor growth or regression measured as Percent treated by control at a dose of 42 mg/Kg to mice with MX-1 xenograft. Type of data set: functional. An outline of the steps: (§1)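 Subrenal capsule MX-1 mammary xenograft in mice, run at the National Cancer Institute per NIH Publication No. 84-2635. %T/C = (Δ tumor weight treated / Δ tumor weight control) × 100 where tumors grew. Where tumors regressed, %T/C = (Δ tumor weight treated / initial control tumor weight) × 100.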

Data set [2] concerns Mus musculus. The data set can be described thus: Tumor growth or regression measured as Percent treated by control at a dose of 10.5 mg/Kg to mice with MX-1 xenograft. It is filed as functional. An outline of the steps: as §1
Data set [3] relates to B16. The data set can be described thus: Percentage change in cell number of B16 melanoma cells treated with 10e-6 M dose. It is filed as functional, Mus musculus. In short, it runs like this:
(§2)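 B16 melanoma cells exposed to 10⁻⁵ or 10⁻⁶ M compound for 8 h, then rinsed three times with fresh medium. Cells then grown in drug-free medium for 48 h and counted. Result given as percent change relative to the cell number at time zero. Controls are the average of three experiments.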

Data set [4] concerns Mus musculus. Description: Final average tumor weight was measured in mice induced with human mammary carcinoma at a dose of 5.25 mg/Kg. Type of data set: functional. In short, it runs like this:
(§3)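 MX-1 human mammary carcinoma xenograft implanted under the renal capsule of mice. The study was run at the National Cancer Institute following the procedures of NIH Publication No. 84-2635. Average tumor weight was recorded at the start and end of treatment, and survivors were counted after 11 days. Dosed groups were compared with an untreated control group.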

The subject of data set [5] is Mus musculus. The data set can be described thus: Initial average tumor weight was measured in mice induced with human mammary carcinoma at a dose of 5.25 mg/Kg. It is filed as functional. An outline of the steps:
as §3

For data set [6], the species on record is Bos taurus. Description: Relative effect on microtubular assembly (Tubulin polymerized by derivative/tubulin polymerized by taxol). It is filed as functional. In short, it runs like this: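 Bovine brain tubulin, purified from microtubule-associated proteins by phosphocellulose chromatography, used at 10 μM. Turbidity followed at 350 nm. Polymer pelleted at 200000g, 37 °C, 4 min, depolymerized on ice, and protein measured by Bradford.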

Data set [7] concerns B16. Description: Percentage change in cell number of B16 melanoma cells treated with 10e-5 M dose. It is filed as functional, Mus musculus. An outline of the steps:
as §2

Data set [8] deals with Mus musculus. Description: Initial average tumor weight was measured in mice induced with human mammary carcinoma at a dose of 42 mg/Kg. Type of data set: functional. In short, it runs like this:
as §3

In data set [9] the test system is B16. The data set can be described thus: Relative effect on B16 melanoma cell proliferation was determined [IC50 (taxol)/IC50 (derivative)]. Type of data set: functional, Mus musculus.
Data set [10] concerns Mus musculus. Description: Final average tumor weight was measured in mice induced with human mammary carcinoma at a dose of 10.5 mg/Kg. It is filed as functional. In short, it runs like this: as §3
The subject of data set [11] is Mus musculus. The data set can be described thus: Tumor growth or regression measured as Percent treated by control at a dose of 5.25 mg/Kg to mice with MX-1 xenograft. It is filed as functional. An outline of the steps:
as §1

Data set [12] has as its system Mus musculus. The data set can be described thus: Number of survivors after 11 days at a dose of 42 mg/Kg tested in 5 mice. Type of data set: functional. In short, it runs like this:
as §3

Data set [13] can be described thus: Solubility in water. Type of data set: physicochemical. Particulars: read-out: S.
In data set [14] the test system is Mus musculus. The data set can be described thus: Number of survivors after 11 days at a dose of 5.25 mg/Kg tested in 6 mice. Type of data set: functional. In short, it runs like this: as §3
In data set [15] the test system is Mus musculus. Description: Initial average tumor weight was measured in mice induced with human mammary carcinoma at a dose of 10.5 mg/Kg. Type of data set: functional. An outline of the steps: as §3
For data set [16], the system named is Mus musculus. The data set can be described thus: Final average tumor weight was measured in mice induced with human mammary carcinoma at a dose of 42 mg/Kg. It is filed as functional. In short, it runs like this: as §3
The subject of data set [17] is Mus musculus. Description: Antitumor activity of taxoland the derivative against mammary carcinoma xenograft in mice. It is filed as functional. An outline of the steps:
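MX-1 human mammary carcinoma xenograft implanted under the renal capsule in mice. Study run at the National Cancer Institute following NIH Publication No. 84-2635. Tumor weights recorded at the start and at the end. Survivors counted after 11 days. %T/C = (Δ tumor weight treated/Δ tumor weight control) × 100 where the tumor grows, and (Δ tumor weight treated/initial control tumor weight) × 100 where it regresses.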

The test system of data set [18] is Mus musculus. Description: Number of survivors after 11 days at a dose of 10.5 mg/Kg tested in 6 mice. Type of data set: functional. In short, it runs like this:
as §3

The subject of data set [19] is B16. The data set can be described thus: Concentration required to inhibit the proliferation of B16 melanoma cells was determined. Type of data set: functional, cell-based. To be noted: Mus musculus.

SMILES strings stand for the structures.

Turning to `CC(=O)O[C@H]1C(=O)[C@]2(C)[C@@H](OC(=O)CN(C)C)C[C@H]3OC[C@@]3(OC(C)=O)[C@H]2[C@H](OC(=O)c2ccccc2)[C@]2(O)C[C@H](OC(=O)[C@H](OC(=O)CN(C)C)[C@@H](NC(=O)c3ccccc3)c3ccccc3)C(C)=C1C2(C)C.CS(=O)(=O)O.CS(=O)(=O)O`, the values for the T/C in data set [1], in data set [2] and in [11] were 144%, 193% and 70%, respectively. In addition, the “Change in cell number” value was 137% in data set [3] and -72% in data set [7]. Moreover, the “Final average tumor weight” value in [4] was determined as 2.51 mg; in data set [10], 5.55 mg; in data set [16] it was 4.35 mg. Also, the entries for the “Initial average tumor weight” value in data set [5], in data set [8] and in data set [15] were 0.71 mg, 0.66 mg and 0.59 mg, respectively. The Relative effect in data set [6] came to 0.42; in data set [9], 0.45. Moreover, the No. of survivors came to 4 in [12], 6 in data set [14] and 5 in data set [18]. Besides, the solubility in [13] was above 8.11 mM. In addition, the Relative antitumor activity in data set [17] is 4. In addition, in data set [19], the 50% inhibitory concentration (IC50) is 42 nM.

What is called T/C is the ratio of treated to control. One may read the IC50 as the concentration needed to halve the response being measured. Low readings indicate inhibition by little substance, high ones a need for much substance.

Values taken from ChEMBL document CHEMBL1126013, “Synthesis and evaluation of some water-soluble prodrugs and derivatives of taxol with antitumor activity” (J Med Chem, 1992).
